# In ChEMBL document CHEMBL3425420 (J Med Chem, 2015):
# What was measured:
# [1] = target: T1, Induced myeloid leukemia cell differentiation protein Mcl-1 (Homo sapiens, UniProt Q07820); test: Displacement of FITC-Bak-BH3 peptide from Mcl-1 (unknown origin) incubated for 1.5 hrs by FPA competition assay
# [2] = target: Apoptosis regulator Bcl-2 (Homo sapiens, UniProt P10415); test: Displacement of FITC-Bak-BH3 peptide from Bcl-2 (unknown origin) incubated for 1.5 hrs by FPA competition assay
# In short: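 Compounds were added as a 10-point, 3-fold serial dilution and incubated 1.5 h at room temperature. The anisotropy change was fitted to a four-parameter variable-slope curve for IC50, converted to Ki, and duplicates were averaged.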
# [3] = target: Bcl-2-like protein 1 (Homo sapiens, UniProt Q07817); test: Displacement of FITC-Bak-BH3 peptide from Bcl-xL (unknown origin) incubated for 1.5 hrs by FPA competition assay
# Chain of Bcl-2-like protein 1 (Q07817 whole entry): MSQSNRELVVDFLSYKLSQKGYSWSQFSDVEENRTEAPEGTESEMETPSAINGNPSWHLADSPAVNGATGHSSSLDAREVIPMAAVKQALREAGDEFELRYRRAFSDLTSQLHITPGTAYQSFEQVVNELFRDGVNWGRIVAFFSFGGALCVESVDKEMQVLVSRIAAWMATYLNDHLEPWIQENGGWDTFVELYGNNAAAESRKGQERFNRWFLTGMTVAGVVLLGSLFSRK
# In short: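 Compounds were added as a 10-point, 3-fold serial dilution and incubated 1.5 h at room temperature. IC50 came from a four-parameter fit of the anisotropy change, was converted to Ki, and duplicate values were averaged.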
# [4] = target: T1, Induced myeloid leukemia cell differentiation protein Mcl-1; test: Binding affinity to GST-tagged Mcl-1 (unknown origin) incubated for 60 mins by TR-FRET-binding affinity assay
# T1 sequence (Q07820 whole entry): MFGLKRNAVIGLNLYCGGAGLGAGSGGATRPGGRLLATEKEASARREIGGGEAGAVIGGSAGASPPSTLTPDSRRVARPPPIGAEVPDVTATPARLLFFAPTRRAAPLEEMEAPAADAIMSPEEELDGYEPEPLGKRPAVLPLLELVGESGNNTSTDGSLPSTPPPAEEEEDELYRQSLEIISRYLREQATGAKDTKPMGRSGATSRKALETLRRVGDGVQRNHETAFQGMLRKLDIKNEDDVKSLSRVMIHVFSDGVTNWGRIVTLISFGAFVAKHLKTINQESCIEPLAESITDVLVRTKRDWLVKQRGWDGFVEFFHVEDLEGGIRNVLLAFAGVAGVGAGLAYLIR
# Chain of Apoptosis regulator Bcl-2 (P10415 whole entry): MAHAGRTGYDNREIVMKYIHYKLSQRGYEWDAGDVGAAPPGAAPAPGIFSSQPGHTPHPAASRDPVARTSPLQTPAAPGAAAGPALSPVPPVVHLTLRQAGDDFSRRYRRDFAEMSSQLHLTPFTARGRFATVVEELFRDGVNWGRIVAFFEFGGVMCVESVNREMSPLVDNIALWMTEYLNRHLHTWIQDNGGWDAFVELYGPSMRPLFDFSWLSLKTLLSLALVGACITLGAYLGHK
SMILES,Ki [1] [µM],Ki [2] [µM],Ki [3] [µM],Ki [4] [µM]
O=C(O)c1c(CCCOc2cccc3ccccc23)c2cccc3c2n1CCS3,0.12,3.1,> 20,–
CC1Cn2c(C(=O)O)cc3cccc(c32)S1 (centres undefined),35,–,–,–
O=C(O)c1cc2cccc3c2n1CCS3,51,–,–,–
O=C(O)c1cc2cccc3c2n1CCC3,131,–,–,–
Cc1c(C(=O)O)n2c3c(cccc13)SCC2,18,–,–,–
Cc1c(C(=O)O)n2c3c(cccc13)CCC2,90,–,–,–
Cc1c(C(=O)O)n2c3c(cccc13)OCC2,18,–,–,–
O=C(O)c1c(CCOc2cccc3ccccc23)c2cccc3c2n1CCS3,3,–,–,–
O=C(O)c1c(CCOc2cccc3ccccc23)c2cccc3c2n1CCC3,4,–,> 20,–
O=C(O)c1c(CCOc2cccc3ccccc23)c2cccc3c2n1CCO3,1.6,–,12.7,–
O=C(O)c1c(CCCOc2cccc3ccccc23)c2cccc3c2n1CCC3,0.31,–,> 20,–
O=C(O)c1c(CCCOc2cccc3ccccc23)c2cccc3c2n1CCO3,0.11,–,1.9,–
O=C(O)c1c(CCCOc2cccc3ccccc23)c2cccc3c2n1CCS3(=O)=O,0.088,–,> 20,–
O=C(O)c1c(CCCOc2cccc3ccccc23)c2cccc3c2n1CCCS3,0.17,9.9,7.4,–
O=C(O)c1c(CCCOc2cccc3ccccc23)c2cccc3c2n1CCC[S+]3[O-] (centres undefined),0.074,16,> 20,–
O=C(O)c1c(CCCOc2cccc3ccccc23)c2cccc3c2n1CCCS3(=O)=O,0.061,11.7,> 20,–
O=C(O)c1c(CCCOc2cccc3c2CCCC3)c2cccc3c2n1CCS3,0.15,–,3,–
O=C(O)c1c(CCCOc2ccc(Cl)c3ccccc23)c2cccc3c2n1CCS3,–,1.1,4.7,–
O=C(O)c1c(CCCOc2ccc3c(c2)CCCC3)c2cccc3c2n1CCS3,0.41,4.4,> 20,–
Cc1cc(OCCCc2c(C(=O)O)n3c4c(cccc24)SCC3)ccc1Cl,0.21,6.3,> 20,–
Cc1cc(OCCCc2c(C(=O)O)n3c4c(cccc24)SCC3)cc(C)c1Cl,–,2.3,> 20,–
Cc1cc(OCCCc2c(C(=O)O)n3c4c(cccc24)CCC3)cc(C)c1Cl,0.11,–,–,–
Cc1cc(OCCCc2c(C(=O)O)n3c4c(cccc24)OCC3)cc(C)c1Cl,0.065,–,–,–
Cc1cc(OCCCc2c(C(=O)O)n3c4c(cccc24)SCCC3)cc(C)c1Cl,–,–,> 20,–
Cc1cc(OCCCc2c(C(=O)O)n3c4c(c(Cl)ccc24)CCC3)cc(C)c1Cl,0.003,–,5.2,–
Cc1cc(OCCCc2c(C(=O)O)n3c4c(c(Cl)ccc24)OCC3)cc(C)c1Cl,–,–,> 20,–
COCCCc1c(C(=O)O)n(CCN2CCOCC2)c2c(-c3c(C)nn(C)c3COc3ccc(N4CCN(S(=O)(=O)N(C)C)CC4)cc3)cccc12,–,–,–,0.000454
O=C(O)c1cc2ccccc2[nH]1 [INDOLE-2-CARBOXYLIC ACID],> 1000,–,–,–
